According to ChEMBL document CHEMBL4304813 (ACS Med Chem Lett, 2019):
≈ marks a conversion by molar mass, not a printed value. Calls of active or inactive are those of the source. The rule behind the calls is not given here.

Tests used:
[1] = Solubility in PBS at pH 4 under shaking condition by HPLC analysis; type: physicochemical
[2] = Microsomal stability in human liver microsomes assessed as intrinsic clearance at 1 uM in presence of NADPH/phosphate buffer by LC-MS/MS analysis; type: ADME, Microsome; settings: read-out: CLH
[3] = Microsomal stability in human liver microsomes assessed as half-life at 1 uM in presence of NADPH/phosphate buffer by LC-MS/MS analysis; type: ADME, Microsome
[4] = Solubility in PBS at pH 7.4 under shaking condition by HPLC analysis; type: physicochemical
[5] = Inhibition of Hedgehog signaling pathway in mouse ASZ001 cells assessed as decrease in Gli1 mRNA expression after 48 hrs by qRT-PCR analysis; type: cell-based; settings: ASZ001, 48 h
How it was run: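 Hh-dependent murine basal cell carcinoma line ASZ001; read-out is Gli1 mRNA expression. IC50 given as mean ± SEM of at least two separate experiments, each run in triplicate.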

MEF = experiment: Inhibition of Hedgehog signaling pathway in Sufu-deficient mouse MEF cells assessed as decrease in Gli1 mRNA expression by q-PCR analysis relative to control; type: cell-based
Mus musculus [6] = species: Mus musculus; experiment: Inhibition of Hedgehog signaling pathway in mouse C3H10T1/2 cells assessed as reduction in recombinant mouse sonic hedgehog/oxysterol-induced Gli1 mRNA expression by q-PCR analysis; type: cell-based
[7] = Growth inhibition of human HC04 cells assessed as decrease in cell viability after 72 hrs by CellTiter96 AQueous non radioactive cell proliferation assay
How it was run: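 HC-04 is a human hepatocyte-derived line rich in drug-metabolizing enzymes. Anti-proliferative activity is reported as GI50.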

[8] = Aqueous solubility of the compound; type: physicochemical; settings: buffer
Mus musculus [9] = species: Mus musculus; experiment: Potency index, ratio of ITZ IC50 to test compound IC50 for inhibition of Hedgehog signaling pathway in mouse ASZ001 cells assessed as decrease in Gli1 mRNA expression after 48 hrs by qRT-PCR analysis; type: cell-based
[10] = Drug level in human liver microsomes treated with 1-(4-(4-(((2S,4R)-2-(2,4-dichlorophenyl)-2-methyl-1,3-dioxolan-4-yl)methoxy)phenyl)piperazin-1-yl)-3-(3-hydroxyphenyl)propan-1-one formation at 1 uM in presence of NADPH by LC-MS/MS analysis; type: ADME, Microsome
[11] = Drug level in human liver microsomes treated with 1-(4-(4-(((2S,4R)-2-(2,4-dichlorophenyl)-2-methyl-1,3-dioxolan-4-yl)methoxy)phenyl)piperazin-1-yl)-2-(3-hydroxyphenyl)ethanone assessed as increase in 1-(4-(((2S,4R)-2-(2,4-dichlorophenyl)-2-methyl-1,3-dioxolan-4-yl)methoxy)phenyl)piperazine formation at 1 uM in presence of NADPH by LC-MS/MS analysis; type: ADME, Microsome
[12] = Drug metabolism in human liver microsomes assessed as increase in oxidized metabolite formation at 1 uM in presence of NADPH by LC-MS/MS analysis; type: ADME, Microsome
[13] = Drug metabolism in human liver microsomes assessed as increase in 1-(4-(((2S,4R)-2-(2,4-dichlorophenyl)-2-methyl-1,3-dioxolan-4-yl)methoxy)phenyl)piperazine formation at 1 uM in presence of NADPH by LC-MS/MS analysis; type: ADME, Microsome

SMILES	microsomal CLint at 1 µM [2] [µL/min/mg]	half-life at 1 µM [3] [min]	IC50 [5] [µM]	further results
C[C@]1(c2ccc(Cl)cc2Cl)OC[C@@H](COc2ccc(N3CCN(C(=O)N/N=C/c4ccc(O)cc4)CC3)cc2)O1	60	11.4	0.96	solubility [1]: 0.05 µM (≈ 0.0293 µg/mL); solubility [4]: 0.02 µM (≈ 0.0117 µg/mL)
C[C@]1(c2ccc(Cl)cc2Cl)OC[C@@H](COc2ccc(N3CCN(C(=O)/C=C/c4ccc(O)cc4)CC3)cc2)O1			0.36	
C[C@]1(c2ccc(Cl)cc2Cl)OC[C@@H](COc2ccc(N3CCN(C(=O)c4ccccn4)CC3)cc2)O1			1.42	
C[C@]1(c2ccc(Cl)cc2Cl)OC[C@@H](COc2ccc(N3CCN(C(=O)c4cccnc4)CC3)cc2)O1			1.3	
C[C@]1(c2ccc(Cl)cc2Cl)OC[C@@H](COc2ccc(N3CCN(C(=O)c4ccncc4)CC3)cc2)O1			0.57	
C[C@]1(c2ccc(Cl)cc2Cl)OC[C@@H](COc2ccc(N3CCN(C(=O)CCCc4ccc(O)cc4)CC3)cc2)O1			0.47	
C[C@]1(c2ccc(Cl)cc2Cl)OC[C@@H](COc2ccc(N3CCN(C(=O)c4ccc(N)cc4)CC3)cc2)O1			0.28	
C[C@]1(c2ccc(Cl)cc2Cl)OC[C@@H](COc2ccc(N3CCN(C(=O)CCc4ccc(O)cc4)CC3)cc2)O1			0.26	
C[C@]1(c2ccc(Cl)cc2Cl)OC[C@@H](COc2ccc(N3CCN(CCCc4cccc(O)c4)CC3)cc2)O1	50	14	0.87	solubility [1]: 0.13 µM (≈ 0.0725 µg/mL); solubility [4]: 0.02 µM (≈ 0.0112 µg/mL)
C[C@]1(c2ccc(Cl)cc2Cl)OC[C@@H](COc2ccc(N3CCN(C(=O)Cc4cccc(O)c4)CC3)cc2)O1	33.9	20.4	0.38	Drug metabolism [12]: Metabolite_Detected; Drug metabolism [13]: Metabolite_Detected
COc1cccc(CCC(=O)N2CCN(c3ccc(OC[C@@H]4CO[C@](C)(c5ccc(Cl)cc5Cl)O4)cc3)CC2)c1			0.46	
C[C@@]1(c2ccc(Cl)cc2Cl)OC[C@@H](COc2ccc(N3CCN(C(=O)N/N=C/c4cccc(O)c4)CC3)cc2)O1			0.58	
C[C@]1(c2ccc(Cl)cc2Cl)OC[C@@H](COc2ccc(N3CCN(C(=O)c4ccc(O)cc4)CC3)cc2)O1			0.58	

The remaining compounds from weak to strong by IC50 [5], led by results:

microsomal CLint at 1 µM [2] [µL/min/mg]	half-life at 1 µM [3] [min]	IC50 [5] [µM]	SMILES	further results
43	15.9	0.26	C[C@]1(c2ccc(Cl)cc2Cl)OC[C@@H](COc2ccc(N3CCN(C(=O)c4cccc(O)c4)CC3)cc2)O1	
		0.23	C[C@]1(c2ccc(Cl)cc2Cl)OC[C@@H](COc2ccc(N3CCN(C(=O)CCc4ccccc4)CC3)cc2)O1	
		0.22	C[C@]1(c2ccc(Cl)cc2Cl)OC[C@@H](COc2ccc(N3CCN(C(=O)/C=C/c4cccc(O)c4)CC3)cc2)O1	
		0.16	C[C@]1(c2ccc(Cl)cc2Cl)OC[C@@H](COc2ccc(N3CCN(C(=O)c4ccc([N+](=O)[O-])cc4)CC3)cc2)O1	
		0.14	CCC(C)n1ncn(-c2ccc(N3CCN(c4ccc(OCC5COC(Cn6cncn6)(c6ccc(Cl)cc6Cl)O5)cc4)CC3)cc2)c1=O (stereo unspecified) [ITRACONAZOLE]	inhibition (MEF): inactive; inhibition (Mus musculus [6]): Active
		0.12	C[C@]1(c2ccc(Cl)cc2Cl)OC[C@@H](COc2ccc(N3CCN(C(=O)N/N=C/c4cccc(O)c4)CC3)cc2)O1	
105	6.6	0.089	C[C@]1(c2ccc(Cl)cc2Cl)OC[C@@H](COc2ccc(N3CCN(C(=O)CCc4ccc(O)c(O)c4)CC3)cc2)O1	solubility [4]: 0.84 µM (≈ 0.494 µg/mL)
218	3.2	0.081	C[C@]1(c2ccc(Cl)cc2Cl)OC[C@@H](COc2ccc(N3CCN(C(=O)CCc4cccc(O)c4)CC3)cc2)O1	GI50 at 72 h [7]: 13.2 µM; solubility [8]: Soluble; inhibition (Mus musculus [6]): Active; solubility [4]: 0.03 µM (≈ 0.0171 µg/mL); Ratio IC50 (Mus musculus [9]): 2
13.7	50.7	0.022	C[C@]1(c2ccc(Cl)cc2Cl)OC[C@@H](COc2ccc(N3CCNCC3)cc2)O1	GI50 at 72 h [7]: 27.3 µM; solubility [8]: Soluble; inhibition (MEF): inactive; inhibition (Mus musculus [6]): Active; Drug uptake [10]: Active; Drug uptake [11]: Active
